Shown are actives, neighbours in structure and some others; about 2.9% of the full set was active somewhere.
PRMT1 inh: blocks human protein arginine methyltransferase 1; Q99873; recombinant PRMT1, activity-based probe fluorescence polarization; inhibition, % at 2.79 µM; 370,000 tested, 1.3% active; AID 652257;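 active = inhibition above about 21% made by adding two undisclosed values, limit read from the data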
Target sequence (Q99873 whole entry, looked up): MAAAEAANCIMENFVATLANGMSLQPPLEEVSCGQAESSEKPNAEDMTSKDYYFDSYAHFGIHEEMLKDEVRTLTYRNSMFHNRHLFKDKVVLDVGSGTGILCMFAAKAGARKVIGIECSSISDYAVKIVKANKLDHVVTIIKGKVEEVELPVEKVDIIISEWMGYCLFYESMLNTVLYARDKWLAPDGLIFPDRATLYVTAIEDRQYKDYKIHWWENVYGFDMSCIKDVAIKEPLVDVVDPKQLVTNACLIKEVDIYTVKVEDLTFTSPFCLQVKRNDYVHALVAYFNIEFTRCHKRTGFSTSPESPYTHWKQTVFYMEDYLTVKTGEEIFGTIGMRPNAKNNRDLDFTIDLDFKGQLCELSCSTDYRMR
NS3 helicase inh: inhibitors of Hepatitis C virus NS3 helicase | NS3 helicase DNA unwinding, Cy5 molecular beacon fluorescence | inhibition, % at 10.9 µM | 290,000 tested, 0.56% active | AID 1800;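 active = inhibition above the mean of all tested compounds plus 3 SD, set per campaign, cut at about 35% in these data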
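Assay system: hepatitis C virus NS3 helicase domain fragment enzyme. Also added: annealed dual-labelled DNA beacon duplex, ATP-started. Timing: 1 h reaction at 25 °C, ATP-initiated. Technique: Cy5 fluorescence at 0 and 60 min, beacon hairpin quenching. Evaluation: % inhibition of unwinding. Replication: one well per compound.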
ABHD5-PLIN5 inh: inhibitors of human ABHD5-perilipin-5 interaction. Q00G26+Q8WTS1. Split G. princeps luciferase complementation, luminescence, 4 h. inhibition, % at 4 µM. 360,000 tested, 0.78% active;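 active = inhibition above the mean inhibition across every tested compound plus 3 SD, cut at about 22% in these data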
core dimer inh: HCV core protein dimerization inhibition; TR-FRET GST/Flag-core106 dimerization, 1536-well; inhibition, % at 5 µM; 300,000 tested, 0.33% active; AID 1899;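 active = inhibition above the mean of all tested compounds plus 3 SD, set per screening campaign, cut at about 45% in these data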
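Assay system: tagged HCV core106 pair (GST and Flag); medium: KF-containing HEPES buffer, pH 7.45, DTT, CHAPS, BSA; also added: Eu donor and XL665 acceptor anti-tag antibodies; dosing: 5 µM single dose; timing: compound-protein-antibody incubation 4 h at 22.5 °C; signal: TR-FRET 671 and 617 nm emission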
A3G deaminase: inhibitors of human APOBEC3G DNA deaminase. 330,000 tested, 0.28% active. recombinant A3G, ssDNA deamination FAM/TAMRA fluorescence. inhibition, % at 20 µM. Q9HC16;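 active = inhibition of at least 40% at 20 µM, with no more than 30% in the related APOBEC3A deaminase screen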
APOBEC3A inh: human APOBEC3A DNA deaminase inhibition | 330,000 tested, 0.41% active | inhibition, % at 20 µM | recombinant A3A, FAM/TAMRA ssDNA deamination fluorescence | P31941 | AID 493011;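 active = at least 40% inhibition at 20 µM here, with at most 30% in a related deaminase screen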
Target sequence (P31941 whole entry, looked up): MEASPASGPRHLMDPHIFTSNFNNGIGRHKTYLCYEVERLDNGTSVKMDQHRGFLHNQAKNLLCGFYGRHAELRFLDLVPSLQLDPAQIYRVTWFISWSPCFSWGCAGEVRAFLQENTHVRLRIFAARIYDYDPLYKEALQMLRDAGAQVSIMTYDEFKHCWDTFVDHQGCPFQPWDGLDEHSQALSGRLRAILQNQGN
Each line names hits and unclear results; the compound was inactive in the other large screens; ! = a repeat was not active.

O=C(C1CCC(=O)N(C2CC2)C1)N1CCN(c2cccc(Cl)c2)CC1 (stereo not drawn)	none (no result: core dimer inh)
CC1CCC(NC(=O)c2nn(C)c3c2CSc2ccccc2-3)CC1 (stereo not drawn)	PRMT1 inh 22.3
CC(=O)Nc1ccc(N=Cc2nc(-c3ccc(C)cc3)oc2O)cc1	core dimer inh 65.5
CCOc1ccc(S(=O)(=O)N2CCOCC2)cc1NC(=O)CN1C(=O)NC(C)(c2ccccc2)C1=O (stereo not drawn)	none (no result: NS3 helicase inh)
CCOCCCN(Cc1cc2cc(C)cc(C)c2[nH]c1=O)C(=O)N(CC)CC	none
Oc1ccccc1-c1n[nH]c(=S)n1Cc1ccco1	A3G deaminase 41
O=C(CN1CCOCC1)Nc1nc2ccc(Br)cc2s1	PRMT1 inh 39
Cc1ccc(CNC(=O)CNS(=O)(=O)c2ccc3c(c2)C(C)(C)C(=O)N3C)cc1	none
CN(C)c1ccc(C(=O)c2ccc(O)cc2O)cc1	none
COc1ccc(CCNC(=O)/C=C/c2ccco2)cc1OC	PRMT1 inh 23
Cc1ccc(C)c(/C=N/n2cc(-c3ccccc3)[nH]c2=S)c1	PRMT1 inh 24.2
CCOC(=O)c1c(N2C(=O)Nc3ccccc3N2O)sc2c1CCCC2	none
CCOC(=O)C1Nc2ccccc2C2C(O)C(O)CC12 (stereo not drawn)	PRMT1 inh 27 (no result: NS3 helicase inh)
Cc1cc(/C=N/NC(=O)c2ccncc2)c(C)n1-c1ccccc1	none
CCOC(=O)C[n+]1c(C)sc2ccc(OC)cc21	none (no result: PRMT1 inh)
O=C(COc1ccc(Br)cc1CO)Nc1ccccc1	none
CC(/C=N/n1c(-c2ccccc2)n[nH]c1=S)=C\c1ccco1	none
O=C(NNc1cc(Br)c(O)c(Br)c1)c1ccccc1	PRMT1 inh 23
CCOc1ccc(/C=N/n2c(-c3n[nH]c4c3CCC4)n[nH]c2=S)cc1	none (no result: NS3 helicase inh, ABHD5-PLIN5 inh, core dimer inh, A3G deaminase, APOBEC3A inh)
C[C@H](NC(=O)[C@@H]1Cc2ccccc2CN1C(=O)OC(C)(C)C)C(=O)NCc1ccco1	ABHD5-PLIN5 inh 22.1
O=C1CC(c2ccco2)Cc2nc(Nc3nc(-c4ccccc4)c4ccccc4n3)ncc21 (stereo not drawn)	core dimer inh 59.1
Cc1ccc(Nc2ccc(C(=O)O)cc2N)cc1	PRMT1 inh 24 (no result: ABHD5-PLIN5 inh)
C=CCN=C1NC(CCc2ccccc2)C(C(=O)OC)=C(C)N1C (stereo not drawn)	none (no result: NS3 helicase inh, ABHD5-PLIN5 inh, core dimer inh, A3G deaminase, APOBEC3A inh)
Cc1ccc(SCc2cc(=O)c3c(=O)n(-c4ccccc4)[nH]c3[nH]2)cc1	PRMT1 inh 22.3
COC(=O)C1CSC(C(=O)OC)N1C(=O)Nc1ccccc1 (stereo not drawn)	PRMT1 inh 24
CC(C)(C)c1ccc(CC(=O)N2CCC2(C)C(=O)O)cc1 (stereo not drawn)	none (no result: NS3 helicase inh, core dimer inh, A3G deaminase, APOBEC3A inh)
O=C(N/N=C/c1ccc(O)c(O)c1)N/N=C/c1ccc(O)c(O)c1	PRMT1 inh 24 (no result: core dimer inh)
Cc1ccsc1C=Nn1c(-c2n[nH]c3c2CCC3)n[nH]c1=S	none (no result: NS3 helicase inh, ABHD5-PLIN5 inh, core dimer inh, A3G deaminase, APOBEC3A inh)
C[C@H]1c2cccc(O)c2C(O)=C2C(=O)[C@]3(O)C(O)=C(C(N)=O)C(=O)[C@@H](N(C)C)C3[C@@H](O)C21 (stereo partly drawn)	none (no result: NS3 helicase inh)
OC(CN1CCN(c2ccc(F)cc2)CC1)c1ccc(Cl)cc1 (stereo not drawn)	none
Cc1ccc(NC(=O)CN2C(=O)S/C(=C\c3ccc(OCC(=O)O)c(Br)c3)C2=O)cc1	none
COc1ccc(S(=O)(=O)N2CCCOC2CNC(=O)C(=O)NCCc2ccco2)cc1OC (stereo not drawn)	none
CCN(CC)c1ccc2cc(-c3nnc(-c4ccccc4)o3)c(=O)oc2c1	none
COc1ccc(N2Cc3cccc(C(=O)NC(C)CCc4ccco4)c3C2=O)cc1 (stereo not drawn)	core dimer inh 62.8
CCOC(=O)C1Nc2ccc(C(F)(F)F)cc2C2c3ccccc3CC12 (stereo not drawn)	none (no result: NS3 helicase inh)
CCOC(=O)/C=C1\SCC(=O)N1Cc1nnc(-c2ccccc2Br)o1	core dimer inh 64
Brc1cc(Br)c2nc(-c3cccs3)ccc2c1	core dimer inh 47.7
CNC(=O)c1ccccc1NC(=O)C1CC(=O)N(C(C)C)C1 (stereo not drawn)	none
Nc1nc2c(nnn2C2CC(O)C(CO)O2)c(=O)[nH]1 (stereo not drawn)	none (no result: NS3 helicase inh, core dimer inh, A3G deaminase, APOBEC3A inh)
COc1ccc(N2C3=C(CC4=C2CC(C)(C)CC4=O)C(=O)CC(C)(C)C3)cc1	PRMT1 inh 23
CN(C)CCCN(C(=O)c1ccc(S(=O)(=O)N2CCc3ccccc32)cc1)c1nc2ccc(F)cc2s1	PRMT1 inh 23
CCN1CCN(Cc2ccc(NC(=O)c3ccc(C)c(NC(=O)C(=O)c4c[nH]c5ccccc45)c3)cc2C(F)(F)F)CC1	ABHD5-PLIN5 inh 29.7!
Cc1ccc(Cl)cc1NC(=O)CSc1sc2c(O)cc(=O)[nH]c2c1C#N	none
COc1ccc(/C=C(\NC(=O)/C=C/c2ccco2)C(=O)NCCc2nc3ccccc3[nH]2)cc1	ABHD5-PLIN5 inh 23
CC(=O)N1CC[n+]2c(-c3ccc(Cl)cc3Cl)csc21	PRMT1 inh 57
NS(=O)(=O)c1cc(C(=O)OC2CCOC2=O)ccc1Cl (stereo not drawn)	none
CCn1cc(C(=O)NCC(OC)OC)c(=O)c2cc(S(=O)(=O)N3CCCC3)ccc21	none
CN(C)C(=S)NC(=NCc1ccc([N+](=O)[O-])cc1)c1ccccc1	PRMT1 inh 22
NS(=O)(=O)c1ccc(CNC(=O)/C=C/c2ccco2)cc1	ABHD5-PLIN5 inh 23
O=[N+]([O-])c1cc2cccnc2c2ncccc12	none
CN(C)c1ccc(N=C/C=C2\N(C)c3ccccc3C2(C)C)cc1	PRMT1 inh 24
O=C1C(=Cc2cccn2-c2ccc(O)cc2)C(=O)c2ccccc21	core dimer inh 61
O=C(Nc1ccc2[nH]c3c(c2c1)CCCC3)c1ccco1	core dimer inh 47
NC(=S)N/N=C/c1ccc(-c2ccc([N+](=O)[O-])cc2)o1	PRMT1 inh 21, core dimer inh 50
CCC(C)(C)n1nnnc1C(c1cc2cc(C)ccc2[nH]c1=O)N1CCCc2ccccc21 (stereo not drawn)	PRMT1 inh 30
COc1ccccc1C(=O)Nc1c(C(=O)N(CCN(C)C)Cc2ccco2)oc2ccccc12	ABHD5-PLIN5 inh 22
Clc1ccc2c(c1)C(N1CCNCC1)Cc1ccccc1S2 (stereo not drawn)	ABHD5-PLIN5 inh 32.8 (no result: PRMT1 inh)

Screens from PubChem BioAssay.
